≈ marks a conversion by molar mass, not a printed value. Calls of active or inactive are those of the source. The rule behind the calls is not given here.
What was measured:
[1] = Inhibition of N-terminal FLAG-tagged and C-terminal SBP-tagged Staphylococcus aureus recombination UppS assessed as reduction in IPP condensation to growing prenyl chain by measuring pyrophosphate production incubated for 30 mins
Staphylococcus aureus [2] = assay: Binding affinity to N-terminal FLAG-tagged and C-terminal SBP-tagged Staphylococcus aureus recombinant UppS expressed in Escherichia coli by affinity selection based ELT screen assay
[3] = target: T1, Ditrans,polycis-undecaprenyl-diphosphate synthase ((2E,6E)-farnesyl-diphosphate specific) (Acinetobacter baumannii, UniProt V5VCK8); assay: Inhibition of hexa-histidine tagged Acinetobacter baumannii UppS expressed in Escherichia coli assessed as reduction in IPP condensation to growing prenyl chain by measuring pyrophosphate production
T1 sequence (V5VCK8 whole entry): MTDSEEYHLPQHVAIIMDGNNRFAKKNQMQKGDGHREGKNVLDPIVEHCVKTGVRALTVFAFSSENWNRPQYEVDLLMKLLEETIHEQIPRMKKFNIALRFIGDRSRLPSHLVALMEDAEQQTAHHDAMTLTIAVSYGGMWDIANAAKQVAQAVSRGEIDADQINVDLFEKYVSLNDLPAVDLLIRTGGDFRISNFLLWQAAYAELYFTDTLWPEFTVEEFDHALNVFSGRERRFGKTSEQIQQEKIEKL

[4] = target: T2, Ditrans,polycis-undecaprenyl-diphosphate synthase ((2E,6E)-farnesyl-diphosphate specific) (Klebsiella pneumoniae, UniProt A0A080SPQ8); assay: Inhibition of hexa-histidine tagged Klebsiella pneumoniae UppS expressed in Escherichia coli assessed as reduction in IPP condensation to growing prenyl chain by measuring pyrophosphate production
T2 sequence (A0A080SPQ8 whole entry): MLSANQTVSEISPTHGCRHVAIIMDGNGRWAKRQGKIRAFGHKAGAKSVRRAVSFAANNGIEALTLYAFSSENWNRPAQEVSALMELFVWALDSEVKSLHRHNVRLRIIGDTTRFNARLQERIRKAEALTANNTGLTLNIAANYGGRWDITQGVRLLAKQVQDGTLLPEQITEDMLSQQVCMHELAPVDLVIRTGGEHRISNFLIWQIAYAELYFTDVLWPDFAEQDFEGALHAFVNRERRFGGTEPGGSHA

[5] = target: T3, Ditrans,polycis-undecaprenyl-diphosphate synthase ((2E,6E)-farnesyl-diphosphate specific) (Pseudomonas aeruginosa (strain ATCC 15692 / DSM 22644 / CIP 104116 / JCM14847 / LMG 12228 / 1C / PRS 101 / PAO1), UniProt Q9HXY2); assay: Inhibition of hexa-histidine tagged Pseudomonas aeruginosa UppS expressed in Escherichia coli assessed as reduction in IPP condensation to growing prenyl chain by measuring pyrophosphate production incubated for 30 mins
T3 sequence (Q9HXY2 whole entry): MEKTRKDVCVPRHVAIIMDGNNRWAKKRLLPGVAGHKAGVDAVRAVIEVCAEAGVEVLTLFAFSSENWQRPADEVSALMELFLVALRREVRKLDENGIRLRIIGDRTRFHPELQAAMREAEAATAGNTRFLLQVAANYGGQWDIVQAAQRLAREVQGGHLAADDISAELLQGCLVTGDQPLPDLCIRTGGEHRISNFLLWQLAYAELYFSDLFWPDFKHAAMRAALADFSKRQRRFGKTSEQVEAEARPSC

Staphylococcus aureus [6] = assay: Binding affinity to N-terminal FLAG-tagged and C-terminal SBP-tagged Staphylococcus aureus recombination UppS assessed change in melting temperature at 10 uM by SYPRO Orange based assay
Staphylococcus aureus [7] = assay: Antibacterial activity against Staphylococcus aureus OXFORD incubated for 18 to 24 hrs by broth microdilution method; format: functional
Staphylococcus aureus [8] = assay: Antibacterial activity against Staphylococcus aureus WCUH29 incubated for 18 to 24 hrs by broth microdilution method; format: functional
Streptococcus pneumoniae [9] = assay: Antibacterial activity against Streptococcus pneumoniae 1629 incubated for 18 to 24 hrs by broth microdilution method; format: functional
Streptococcus pneumoniae [10] = assay: Antibacterial activity against Streptococcus pneumoniae Ery2 incubated for 18 to 24 hrs by broth microdilution method; format: functional
Streptococcus pyogenes = assay: Antibacterial activity against Streptococcus pyogenes 1307006P incubated for 18 to 24 hrs by broth microdilution method; format: functional
Moraxella catarrhalis = assay: Antibacterial activity against Moraxella catarrhalis 1502 incubated for 18 to 24 hrs by broth microdilution method; format: functional
Haemophilus influenzae [11] = assay: Antibacterial activity against Haemophilus influenzae H128 incubated for 18 to 24 hrs by broth microdilution method; format: functional
Haemophilus influenzae [12] = assay: Antibacterial activity against Haemophilus influenzae H128 deficient in AcrA incubated for 18 to 24 hrs by broth microdilution method; format: functional
Klebsiella pneumoniae = assay: Antibacterial activity against Klebsiella pneumoniae 1161486a deficient in tolC incubated for 18 to 24 hrs by broth microdilution method; format: functional
Escherichia coli = assay: Antibacterial activity against Escherichia coli 120 deficient in AcrAB incubated for 18 to 24 hrs by broth microdilution method; format: functional
Pseudomonas aeruginosa = assay: Antibacterial activity against Pseudomonas aeruginosa PAO322 deficient in MexA/B/C/D/E/F incubated for 18 to 24 hrs by broth microdilution method; format: functional
Acinetobacter baumannii = assay: Antibacterial activity against Acinetobacter baumannii ACM1010 incubated for 18 to 24 hrs by broth microdilution method; format: functional
Staphylococcus aureus [13] = assay: Antibacterial activity against Staphylococcus aureus RN4220 transfected with pYH4 in absence of anhydrotetracycline incubated for 18 to 24 hrs by broth microdilution method; format: functional
Staphylococcus aureus [14] = assay: Antibacterial activity against Staphylococcus aureus RN4220 transfected with pYH4 in presence of anhydrotetracycline incubated for 18 to 24 hrs by broth microdilution method; format: functional
Staphylococcus aureus [15] = assay: Antibacterial activity against Staphylococcus aureus RN4220 transfected with pYH4-UppS in absence of anhydrotetracycline incubated for 18 to 24 hrs by broth microdilution method; format: functional
Staphylococcus aureus [16] = assay: Antibacterial activity against Staphylococcus aureus RN4220 transfected with pYH4-UppS in presence of anhydrotetracycline incubated for 18 to 24 hrs by broth microdilution method; format: functional
Method in brief: (§1)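 S. aureus strain carrying an inducible uppS over-expression plasmid, with anhydrotetracycline inducer at 0.1 µg/mL. MIC was compared with the un-induced system and with a plasmid vector control strain.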

[17] = Cytotoxicity against mouse L5178Y TK+/- suspension cells incubated for 72 hrs by Cell-titer-Glo reagent based assay; settings: read-out: TC50
Staphylococcus aureus [18] = assay: Antibacterial activity against Staphylococcus aureus RN4220 expressing wild type UppS incubated for 18 to 24 hrs by broth microdilution method; format: functional
Staphylococcus aureus [19] = assay: Antibacterial activity against Staphylococcus aureus RN4220 expressing UppS F103L mutant incubated for 18 to 24 hrs by broth microdilution method; format: functional
Method in brief: (§2)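 S. aureus resistant mutants were isolated from the wild-type laboratory strain in the presence of the pyrazole UppS inhibitor and then tested for MIC.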

Staphylococcus aureus [20] = assay: Antibacterial activity against Staphylococcus aureus RN4220 expressing UppS F148L mutant incubated for 18 to 24 hrs by broth microdilution method; format: functional; method in brief: as §2
Staphylococcus aureus [21] = assay: Resistance index, ratio of MIC for antibacterial activity against Staphylococcus aureus RN4220 transfected with pYH4-UppS in presence of anhydrotetracycline to MIC for antibacterial activity against Staphylococcus aureus RN4220 transfected with pYH4-UppS in absence of anhydrotetracycline; format: functional; method in brief: as §1

| SMILES | IC50 [1] | Activity (Staphylococcus aureus [2]) | IC50 [3] | IC50 [4] | IC50 [5] | ΔTm (Staphylococcus aureus [6]) | MIC (Staphylococcus aureus [7]) | MIC (Staphylococcus aureus [8]) | MIC (Streptococcus pneumoniae [9]) | MIC (Streptococcus pneumoniae [10]) | MIC (Streptococcus pyogenes) | MIC (Moraxella catarrhalis) | MIC (Haemophilus influenzae [11]) | MIC (Haemophilus influenzae [12]) | MIC (Klebsiella pneumoniae) | MIC (Escherichia coli) | MIC (Pseudomonas aeruginosa) | MIC (Acinetobacter baumannii) | MIC (Staphylococcus aureus [13]) | MIC (Staphylococcus aureus [14]) | also measured |
| --- | --- | --- | --- | --- | --- | --- | --- | --- | --- | --- | --- | --- | --- | --- | --- | --- | --- | --- | --- | --- | --- |
| Cc1ccc(-c2c(C(=O)N(CCC(N)=O)Cc3ccc(OC(C)C)cc3)cnn2Cc2ccccc2)cc1 | 0.97 µM | Active | > 100 µM | > 100 µM | > 100 µM | 11 °C | 32 to 64 µg/mL (≈ 62.7 to 125 µM) | 32 to 64 µg/mL (≈ 62.7 to 125 µM) | 128 µg/mL (≈ 251 µM) | 128 µg/mL (≈ 251 µM) | 128 µg/mL (≈ 251 µM) | 32 µg/mL (≈ 62.7 µM) | > 128 µg/mL | 32 µg/mL (≈ 62.7 µM) | > 128 µg/mL | > 128 µg/mL | > 128 µg/mL | > 128 µg/mL | 64 µg/mL (≈ 125 µM) | 32 µg/mL | MIC (Staphylococcus aureus [15]): 128 µg/mL (≈ 251 µM); MIC (Staphylococcus aureus [16]): > 128 µg/mL; CC50 at 72 h [17]: 100 µM |
| CC(C)Oc1ccc(CN(CCC(N)=O)C(=O)c2cnn(Cc3ccccc3)c2-c2ccc3sccc3c2)cc1 | 0.19 µM | Active | > 100 µM | > 100 µM | > 100 µM | 8 °C | 8 µg/mL (≈ 14.5 µM) | 4 to 8 µg/mL (≈ 7.24 to 14.5 µM) | 32 to 64 µg/mL (≈ 57.9 to 116 µM) | 32 to 64 µg/mL (≈ 57.9 to 116 µM) | 64 µg/mL (≈ 116 µM) | 8 to 16 µg/mL (≈ 14.5 to 28.9 µM) | > 128 µg/mL | 8 to 16 µg/mL (≈ 14.5 to 28.9 µM) | > 128 µg/mL | > 128 µg/mL | > 128 µg/mL | > 128 µg/mL | 8 µg/mL (≈ 14.5 µM) | 8 µg/mL | MIC (Staphylococcus aureus [15]): 32 µg/mL (≈ 57.9 µM); MIC (Staphylococcus aureus [16]): 64 µg/mL; MIC (Staphylococcus aureus [18]): 8 µg/mL (≈ 14.5 µM); MIC (Staphylococcus aureus [19]): 64 µg/mL (≈ 116 µM); MIC (Staphylococcus aureus [20]): 64 µg/mL (≈ 116 µM); CC50 at 72 h [17]: 25 µM; Ratio (Staphylococcus aureus [21]): 2 |
| C[C@@H](O)[C@H]1C(=O)N2C(C(=O)O)=C(S[C@@H]3CN[C@H](C(=O)N(C)C)C3)[C@H](C)[C@H]12 [MEROPENEM] |  |  |  |  |  |  | 0.125 µg/mL (≈ 0.326 µM) | 2 µg/mL (≈ 5.22 µM) | 0.016 µg/mL (≈ 0.0417 µM) | 0.016 µg/mL (≈ 0.0417 µM) | ≤ 0.008 µg/mL | ≤ 0.008 µg/mL | 0.125 µg/mL (≈ 0.326 µM) | 0.125 µg/mL (≈ 0.326 µM) | 0.03 µg/mL (≈ 0.0782 µM) | 0.03 µg/mL (≈ 0.0782 µM) | 0.5 µg/mL (≈ 1.3 µM) | 0.5 µg/mL (≈ 1.3 µM) |  |  |  |
| O=C(O)c1cn(C2CC2)c2cc(N3CCNCC3)c(F)cc2c1=O [CIPROFLOXACIN] |  |  |  |  |  |  |  | 0.5 µg/mL (≈ 1.51 µM) | 0.25 µg/mL (≈ 0.754 µM) | 2 µg/mL (≈ 6.04 µM) | 0.5 µg/mL (≈ 1.51 µM) | 0.03 µg/mL (≈ 0.0905 µM) | ≤ 0.008 µg/mL | ≤ 0.008 µg/mL | ≤ 0.008 µg/mL | ≤ 0.008 µg/mL | ≤ 0.008 µg/mL | > 8 µg/mL |  |  |  |

From ChEMBL document CHEMBL4428042, “Discovery and Characterization of a Class of Pyrazole Inhibitors of Bacterial Undecaprenyl Pyrophosphate Synthase” (J Med Chem, 2016)
